From PubChem BioAssay
Sampled rows, rich in hits. Any-hit rate of the full collection: about 2.5%.
TRPC6 inh = mouse TRPC6 channel inhibition; AID 2553; Q61143; HEK293-TRPC6, membrane potential dye, ACh-evoked depolarization; active compounds read low; B-score at 10 µM; 310,000 tested, 1.1% active;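 active = B-score under library mean minus 3 SD, initial fluorescence not abnormally high, positive integrated signal ratio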;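 note: B-score derived from integrated fluorescence ratio over the kinetic read; more negative B-score means stronger inhibition of depolarization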
TRPC6 activator = activators of mouse TRPC6 channel. Q61143. HEK293-TRPC6 membrane potential dye fluorescence; active compounds read high. B-score at 10 µM. 310,000 tested, 0.13% active. AID 2550;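 active = B-score of the integrated fluorescence ratio above library mean plus 3 SD, and starting fluorescence ratio within library mean plus 5 SD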;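 note: higher score means more depolarization so channel activation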
Platelet DG rel = modulates dense granule release in human platelets; 300,000 tested, 0.22% active; human platelet-rich plasma, SFLLRN dense granule ATP release, luminescence; AID 1663; inhibition, %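 (compounds screened at 7.5 µM in platelet-rich plasma)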;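 active = mean replicate score, as percent of positive control, at or above 50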
TRPC4 PAM = TRPC4 (mouse) allosteric potentiation. B-score at 10 µM. 310,000 tested, 0.42% active. HEK293 TRPC4beta/mu-opioid, DAMGO EC20, Fluo-4 Ca2+ flux; active compounds read high. AID 2227;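 active = B-score of calcium response area above 5 SD of library B-scores, with initial fluorescence ratio within 5 SD of library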;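 note: B-score of integrated fluorescence ratio over time as area under calcium response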
TRPC4 act = activators of mouse TRPC4 channel; Q9QUQ5; HEK293 TRPC4beta/mu-opioid, Fluo4 calcium fluorescence; active compounds read high; B-score at 10 µM; 310,000 tested, 0.49% active; AID 2237;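 active = B-score above 5 SD of library B-scores, and initial fluorescence ratio not above library mean plus 5 SD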;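 note: positive B-score marks a calcium rise read as TRPC4 activation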
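Material: TRPC4beta and mu-opioid receptor HEK293 stable cells | Incubation: 45 min room-temperature Fluo4 loading, 110 s read | Detection: Kinetic Fluo4 calcium fluorescence | Measure: Integrated baseline-normalised fluorescence ratio, converted to per-well B score | Benchmarks: Low control buffer alone, high control maximal DAMGO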
TRPC4 block = blocks the mouse TRPC4 cation channel; Q9QUQ5; HEK293 TRPC4beta/mu-opioid, DAMGO-evoked Fluo4 calcium flux; active compounds read low; B-score at 10 µM; 300,000 tested, 0.39% active; AID 2247;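 active = B-score over 3 SD under the library average, no early fluorescence shift, positive overall ratio signal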
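Material: HEK293 cells with stable TRPC4beta plus mu-opioid receptor expression / Probe or stimulus: DAMGO in two steps, submaximal then maximal / Compound: single concentration per test compound / Technique: kinetic Fluo4 fluorescence imaging of calcium influx / Read-out: per-well B score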
* marks the source's active call; other numbers are inactive results; i = inactive; ? = inconclusive.

SMILES	TRPC6 inh	TRPC6 activator	Platelet DG rel	TRPC4 PAM	TRPC4 act	TRPC4 block
CN1CCCN(Cc2ccccc2Br)CC1	i	i	-9	i	i	i
CN(C)c1nc(Nc2ccccc2)nc(N(C)C)n1	i	i	2	i	i	i
COc1ccc2[nH]c(=O)c(CN(C(=O)c3ccco3)C3CCCCC3)cc2c1	i	i	1	10*	i	i
CCCN(CCO)CCCc1ccccc1	i	i	0	11*	i	i
CC(C)c1nnc(NC(=O)CCC(=O)NC2CC2)s1	i	i	55*	i	i	i
O=C(CCNC(=O)Cn1ccc2ccccc2c1=O)NCCN1CCN(c2cccc(Cl)c2)CC1	i	i	-3	i	i	-6*
CC(CN1CCCC(C(N)=O)C1)c1ccccc1 (stereo unspecified)	i	i	2	i	131*	i
Cc1cc(C)cc(C(=O)Nc2nc3ccccc3[nH]2)c1	i	i	-3	i	i	i
CC1CC(C)CN(CC(O)COc2ccc3c(c2)CCC3)C1 (stereo unspecified)	i	i	-9	i	i	i
O=C(Cc1ccc(Cl)cc1)NNC(=S)NC(=O)c1cccs1	i	i	5	i	107*	i
Cc1ccc(NC(=S)N2CCCN(Cc3ccc(F)cc3)C2)c(C)c1	i	i	9	i	60*	i
Cc1ccc(C(=O)NNC(=S)NC(=O)c2ccco2)cc1	i	i	-7	i	133*	i
COc1cccc(/C=N/Nc2nn3cnnc3c3ccccc23)c1O	i	i	-10	i	i	i
c1ccc(-c2cc3c(N4CCN(c5ccccc5)CC4)ncnc3s2)cc1	i	i	0	i	i	i
CC(C)(C)c1ccc(C(=O)Nc2ccc(F)cc2)s1	i	i	14	i	i	i
Cc1ccc(OCc2cc(C(=O)N(C)CCc3nc4ccccc4[nH]3)no2)cc1C	i	i	2	i	i	-6*
CCc1nc(CN2CCCC(C(=O)c3ccc4c5c(cccc35)CC4)C2)c(C)[nH]1 (stereo unspecified)	i	i	-1	i	116*	i
COc1ccc(-c2ccc(CNCc3ccccn3)o2)cc1Cl	i	i	4	i	i	-8*
CCOC(=O)C1(CC2CCCCO2)CCN(Cc2cn[nH]c2-c2cccc(F)c2)CC1 (stereo unspecified)	i	i	-6	i	76*	i
CC(C)CNC(=S)NC(=O)c1ccc(F)cc1	i	i	8	i	i	i
CN1CCCC(OC(=O)c2ccccc2F)C1 (stereo unspecified)	i	i	-2	i	i	i
CCOc1ccc(N=Cc2ccc3ccccc3c2)cc1	i	i	-1	i	i	i
NC(=O)c1ccc(Oc2ccc3c(c2)CCC3)c([N+](=O)[O-])c1	i	i	0	24*	i	i
O=C(Nc1nnc(-c2ccc(F)cc2)o1)c1cc(Cl)sc1Cl	i	i	?	i	220*	i
CCCOc1cccc(C(=O)NCCNC(=O)c2ccco2)c1	i	i	14	i	i	-6*
SMILES	TRPC6 inh	TRPC6 activator	Platelet DG rel	TRPC4 PAM	TRPC4 act	TRPC4 block
c1ccc(OCCN2CCN(Cc3nc(-c4ccc5c(c4)OCO5)no3)CC2)cc1	i	i	2	i	i	i
Cc1[nH]c2c([N+](=O)[O-])cccc2c1C	i	i	-4	i	i	i
CCNS(=O)(=O)c1ccc(CCC(=O)NCc2ccc3c(c2)OCO3)cc1	i	i	2	i	i	i
COc1ccc(Nc2cc3n(c(=O)n2)CCc2cc(OC)c(OC)cc2-3)c(C)c1	i	i	80*	i	i	i
Cc1ccc2oc(C(=O)NCC(c3ccco3)N(C)C)c(C)c2c1 (stereo unspecified)	i	i	-16	i	i	-6*
COc1cc2c(cc1OC)-c1cc(Nc3ccccc3Br)nc(=O)n1CC2	i	i	94*	i	i	i
CC1CN(C(=O)COC(=O)c2nn(-c3ccccc3)c(=O)c3ccccc23)CC(C)O1 (stereo unspecified)	i	i	8	i	i	i
Cc1cc(C)nc(/N=C(\N)Nc2ccc(OCCC(C)C)cc2)n1	i	i	8	i	51*	i
O=C(OCc1ccccc1)/C(=C(\O)c1ccccc1Br)c1ccc(-c2ccccc2)cn1	i	i	5	i	i	i
Cn1c(-c2cnn(-c3ccccc3)c2N)n[nH]c1=S	i	i	61*	i	i	i
Cc1cccc(C)c1NC(=O)CNC(=O)c1cccnc1	i	i	-12	i	i	i
CC(=O)NS(=O)(=O)c1cccnc1Nc1ccc(Cl)cc1	i	i	-13	i	i	i
CCCCN=C(Nc1ccc(Cl)cc1)c1cccnc1	i	i	-9	i	i	-6*
CN(C)S(=O)(=O)N1CCN(CC(=O)Nc2ccc(Br)cc2)CC1	i	i	-12	i	i	i
CN1CCN(S(=O)(=O)c2ccc(NC(=O)c3cccc(F)c3)cc2)CC1	i	i	-3	i	i	i
CCCOc1ccc(CSC(=N)N)cc1C(=O)OC	i	i	-1	i	185*	i
CCOc1cc(/C=N/NC(=O)N/N=C/c2ccc(O)c(OCC)c2)ccc1O	i	i	58*	i	i	i
Cc1cc(C(C)(C)C)c(O)c(C)c1CC1=NCCN1	i	i	-4	17*	i	i
